Twelve compounds from ChEMBL document CHEMBL1681766, “Structure and property based design of factor Xa inhibitors: pyrrolidin-2-ones with aminoindane and phenylpyrrolidine P4 motifs” (Bioorg Med Chem Lett, 2011) can be followed below.

Broadly, the half-life is the time in which the quantity being followed falls by half. Higher therefore signals slow decline. As usually defined, the bioavailability is the share of a dose that reaches the circulation, judged against a reference dose that is usually intravenous. A high value points to much systemic uptake.

Assay type in all cases: ADME, organism-based
Series [1] in a line: Volume of distribution at steady state in iv/po dosed Sprague-Dawley rat. Particulars: in vivo, read-out: Vdss. The method in brief: (§1)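 Male Sprague-Dawley rats dosed by intravenous and by oral routes. Pharmacokinetic parameters are derived from these studies.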
Series [2] can be described thus: Half life in iv/po dosed Sprague-Dawley rat. Particulars: in vivo. The method in brief: as §1
Series [3] in a line: Plasma clearance in iv/po dosed Sprague-Dawley rat. Summed up: as §1
Series [4] in a line: Oral bioavailability in Sprague-Dawley rat. Particulars: in vivo. The method in brief: as §1

Take `CN(C)C1CCc2cc(N3CC[C@H](NS(=O)(=O)/C=C/c4ccc(Cl)s4)C3=O)ccc21` (mixture of isomers): the Vd in series [1] stood at 1.1 L/kg. The compound also showed a half-life in series [2] of 1.7 h. For the same compound, in series [3], the clearance is 9.5 mL/min/kg. Further, the bioavailability in series [4] was 57%.
Regarding `O=C1[C@@H](NS(=O)(=O)c2ccc3cc(Cl)ccc3c2)CCN1c1ccc([C@@H]2CCCN2)cc1F`, the Vd in series [1] came to 1.7 L/kg. Moreover, the half-life in series [2] is 7.5 h. Also, in series [3], the clearance came out at 2.8 mL/min/kg. Moreover, in series [4], the bioavailability came to 38%.
In the same order, the values of `O=C1[C@@H](NS(=O)(=O)c2ccc3cc(Cl)ccc3c2)CCN1c1ccc([C@H]2CCCN2)cc1F` are 1.9 L/kg, 10.2 h, 2.6 mL/min/kg and 25%.
In the same order, the values of `O=C1[C@@H](NS(=O)(=O)c2ccc3cc(Cl)ccc3c2)CCN1c1ccc(C2CCCN2)cc1F` (mixture of isomers) are 1.9 L/kg, 9 h, 2.7 mL/min/kg and 24%.
Taken in the same sequence, the figures for `CN1CCCC1c1ccc(N2CC[C@H](NS(=O)(=O)/C=C/c3ccc(Cl)s3)C2=O)c(F)c1` (mixture of isomers) were 0.8 L/kg, 1.4 h, 11 mL/min/kg and 41%.
As to `O=C1[C@@H](NS(=O)(=O)c2ccc3c(Cl)c[nH]c3c2)CCN1c1ccc(C2CCCN2)cc1F` (mixture of isomers), in series [1], the Vd came to 0.8 L/kg. The half-life in series [2] was 11 h. Moreover, the clearance in series [3] came out at 1.3 mL/min/kg. For the same compound, the bioavailability in series [4] is less than 1%.
In the same order, the values of `O=C1[C@@H](NS(=O)(=O)/C=C/c2ccc(Cl)s2)CCN1c1ccc(C2CCCN2)cc1F` (mixture of isomers) are 0.7 L/kg, 3.4 h, 2.8 mL/min/kg and 52%.
On to `CNC1CCc2cc(N3CC[C@H](NS(=O)(=O)/C=C/c4ccc(Cl)s4)C3=O)ccc21` (mixture of isomers), for which the Vd in series [1] was 0.9 L/kg. In addition, the half-life in series [2] was 5.4 h. The compound further returned a clearance in series [3] of 2.2 mL/min/kg.
The compound `CN[C@@H](C)c1ccc(N2CC[C@H](NS(=O)(=O)c3ccc4cc(Cl)ccc4c3)C2=O)c(F)c1` displayed a bioavailability in series [4] of more than 10%.
With `CNC1CCc2cc(N3CC[C@H](NS(=O)(=O)c4ccc5cc(Cl)ccc5c4)C3=O)ccc21` (mixture of isomers), in series [1], the Vd is 2.4 L/kg. For the same compound, the half-life in series [2] is 12.4 h. This compound also registered a clearance in series [3] of 2.5 mL/min/kg. In addition, the bioavailability in series [4] was found to be 25%.
As for `CN(C)[C@H]1CCc2cc(N3CC[C@H](NS(=O)(=O)c4ccc5cc(Cl)ccc5c4)C3=O)ccc21`, the Vd in series [1] was found to be 2 L/kg. Moreover, the half-life in series [2] is 4.4 h. This compound gave a clearance in series [3] of 6 mL/min/kg. Moreover, the bioavailability in series [4] was 61%.
In the same order, the values of `CN(C)[C@@H]1CCc2cc(N3CC[C@H](NS(=O)(=O)c4ccc5cc(Cl)ccc5c4)C3=O)ccc21` are 1.7 L/kg, 3.4 h, 7.6 mL/min/kg and 27%.
